# Compound activity (PubChem)
# Most compounds without a hit are left out; they make up all but 5.8% or so of the library.
# GASC1 inh: inhibitors of human demethylase GASC-1 KDM4C | Q9H3R0 | GST-KDM4C 2-372, H3K9me3 peptide, LANCE TR-FRET | inhibition, % at 12.5 µM | 96,000 compounds, 0.15% hits;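 active = mean replicate inhibition above about 25%, with at least 55% of replicates also reaching it, limit read from the data, passing the limit was not always enough; inconclusive = only one of those two conditions met; inactive = neither condition met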
# Target sequence (Q9H3R0 2-372 limits assumed): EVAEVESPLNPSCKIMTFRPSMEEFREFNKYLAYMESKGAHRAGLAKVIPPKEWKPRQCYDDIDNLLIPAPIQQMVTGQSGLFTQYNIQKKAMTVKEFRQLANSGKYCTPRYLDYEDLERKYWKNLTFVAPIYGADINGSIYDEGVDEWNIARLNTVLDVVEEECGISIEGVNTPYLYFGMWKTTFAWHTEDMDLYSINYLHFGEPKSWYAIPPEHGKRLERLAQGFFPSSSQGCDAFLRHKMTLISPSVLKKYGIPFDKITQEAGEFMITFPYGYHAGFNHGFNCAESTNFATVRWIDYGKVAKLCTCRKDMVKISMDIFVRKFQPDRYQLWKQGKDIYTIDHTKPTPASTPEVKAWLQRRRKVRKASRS
#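 Material: GST-tagged GASC-1 (JMJD2C) catalytic fragment, aa 2-372 / Quantity: enzyme final amount 10 nM / Medium: HEPES buffer, pH 7.5, plus ascorbate / Doses: one test concentration per compound / Incubation: 30 min reaction, 60 min detection, RT / Measured by: LANCE TR-FRET / Read-out: inhibition from TR-FRET ratio decrease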
# IDH1 R132H inh: blocks human IDH1 R132H reductase activity; O75874; diaphorase/resazurin fluorescence, 60 min; inhibition, % at 10 µM; 70,000 compounds, 0.18% hits; AID 624101; in the data active = inhibition above about 34%; inconclusive = no clear call, values can overlap the other calls; inactive = below about 11%;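 also: 0% = DMSO and 100% = no enzyme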
# Pf Dd2 inh: blocks growth of Plasmodium falciparum Dd2 parasites. P. falciparum Dd2 growth, SYBR Green, 72 h; active compounds read low. activity change, % at 10 µM. 94,000 compounds, 2.3% hits; in the data active = activity change below about -80%; inconclusive = no clear call, values can overlap the other calls
# T cruzi growth-1: blocks T. cruzi growth in NIH3T3 culture. T. cruzi beta-gal in NIH3T3, GalScreen luminescence, 90 h. 77,000 compounds, 5.9% hits. inhibition, % at 8.34 µM;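 active = mean inhibition above about 93%, with at least 55% of replicates each passing it, limit read from the data, passing the limit was not always enough; inconclusive = only one of those two conditions holds; inactive = neither condition holds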
# T cruzi growth-2: inhibitors of T. cruzi proliferation; inhibition, % at 8.35 µM; 5,600 compounds, 72% hits; T. cruzi beta-gal in NIH3T3, GalScreen luminescence, 90 h; shares compounds with T cruzi growth-1;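 active = mean replicate inhibition above about 95% and at least 55% of replicates individually reaching it, limit read from the data; inconclusive = only one of the two criteria is met; inactive = neither criterion is met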
# T cruzi growth-3: inhibitors of T. cruzi proliferation | shares compounds with T cruzi growth-1 | T. cruzi beta-gal in NIH3T3, GalScreen luminescence, 90 h | inhibition, % at 2.09 µM | 5,600 compounds, 21% hits;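 active = mean inhibition above about 95%, with at least 55% of replicates also reaching it, limit read from the data; inconclusive = meets just one of the two conditions; inactive = meets neither condition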;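 also: plate controls were neutral control median for no effect and positive control median for full effect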
# 3T3 cytotox: NIH/3T3 (mouse) viability loss; shares compounds with T cruzi growth-1; NIH/3T3 viability, CellTiter-Glo ATP luminescence, 90 h; cytotoxicity (signal decrease), % at 8.35 µM; 5,600 compounds, 14% hits;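 active = mean signal decrease across replicates above about 35% based on untreated-well scatter, with enough replicates individually passing, limit read from the data; inconclusive = no rule stated though some were filed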;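 also: 0% = median of neutral control wells and 100% = median of positive control wells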
# 3T3 cytotox 2: NIH/3T3 (mouse) viability loss. shares compounds with T cruzi growth-1. AID 651744. NIH/3T3 viability, CellTiter-Glo ATP luminescence, 90 h. 5,600 compounds, 56% hits. inhibition, % at 24.9 µM;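 active = mean loss of cell viability signal at or above a set limit, and enough replicates individually reaching it; inconclusive = meets only the mean limit or only the replicate share; inactive = meets neither condition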;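 also: 0% = median of neutral control wells and 100% = median of positive control wells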
# * marks the source's active call; other numbers are inactive results; ? = inconclusive; nt = no result shown.
SMILES,GASC1 inh,IDH1 R132H inh,Pf Dd2 inh,T cruzi growth-1,T cruzi growth-2,T cruzi growth-3,3T3 cytotox,3T3 cytotox 2
C[C@@H]1CN([C@H](C)CO)S(=O)(=O)c2ccc(C3=CCCC3)cc2O[C@@H]1CN(C)S(=O)(=O)c1ccc(F)cc1,11,-2,-23,122*,110*,40,20,32*
C[C@@H]1CN([C@H](C)CO)S(=O)(=O)c2ccc(-c3ccccc3)cc2O[C@@H]1CN(C)S(=O)(=O)c1ccccc1F,1,0,-27,122*,100*,95,21,36*
CCN1[C@@H]2c3ccc(-c4ccccc4)c(=O)n3C[C@@H]2[C@@H](CO)[C@@H]1C(=O)NCC(F)(F)F,10,nt,21,12,nt,nt,nt,nt
C/C=C/c1ccc([C@@H]2[C@@H](CO)N3CCCCN(S(=O)(=O)c4ccc(F)cc4)C[C@H]23)cc1,-3,nt,-11,86,nt,nt,nt,nt
C[C@@H]1CN([C@H](C)CO)C(=O)Cc2cc(NC(=O)Nc3ccc4c(c3)OCO4)ccc2O[C@H]1CN(C)C(=O)Nc1ccc(C(F)(F)F)cc1,-2,0,-27,10,nt,nt,nt,nt
COc1cccc(C#Cc2ccc3c(c2)O[C@@H](CN(C)S(=O)(=O)c2ccccc2F)[C@@H](C)CN([C@@H](C)CO)S3(=O)=O)c1,7,1,-44,?,102*,52,-3,9
Cc1ccc(S(=O)(=O)N(C)C[C@H]2OCCCC[C@@H](C)Oc3ccc(NS(=O)(=O)c4ccc(Cl)cc4)cc3C(=O)N([C@@H](C)CO)C[C@@H]2C)cc1,0,nt,-41,99*,98*,119*,-20,-2
CCS(=O)(=O)N1CC2(CN(Cc3ccccc3)[C@H](CO)c3c2c2ccc(OC)cc2n3C)C1,-1,nt,-7,nt,nt,nt,nt,nt
CC(C)C#Cc1ccc2c(c1)O[C@H](CN(C)C(=O)C1CCCCC1)[C@@H](C)CN([C@@H](C)CO)S2(=O)=O,-3,nt,-34,?,95*,82,7,106*
Cc1ccc(S(=O)(=O)Nc2ccc3c(c2)CC(=O)N([C@H](C)CO)C[C@H](C)[C@@H](CN(C)Cc2ccc4c(c2)OCO4)O3)cc1,4,0,-60,106*,104*,99*,-32,25*
O=C(C[C@@H]1CC[C@H]2[C@@H](COC[C@@H](O)CN2C(=O)c2ccccc2F)O1)NCc1ccc(F)cc1,-1,nt,8,35,nt,nt,nt,nt
N#C[C@@H]1[C@@H](c2ccc(C#CC3CCCCC3)cc2)[C@H](CO)N1C(=O)Cc1ccccn1,-3,nt,-51,89,nt,nt,nt,nt
COCC(=O)N1CC[C@@H]2[C@@H](CO)N(C)c3ccc(-c4cccc(F)c4)cc3[C@@H]21,2,nt,18,?,106*,56,4,6
O=C(C[C@H]1CC[C@H]2[C@@H](COC[C@@H](O)CN2S(=O)(=O)c2cccc(F)c2)O1)Nc1ccc(-c2ccccc2)cc1,-1,nt,-15,74,nt,nt,nt,nt
COc1ccc(NC(=O)Nc2ccc3c(c2)C(=O)N([C@@H](C)CO)C[C@H](C)[C@H](CN(C)Cc2ccc4c(c2)OCO4)OCCCC[C@H](C)O3)cc1,0,nt,-77,118*,102*,103*,40*,43*
O=C(Nc1cccc(F)c1)N1CCCCN2[C@H](CO)[C@@H](c3ccc(C#Cc4ccccc4)cc3)[C@@H]2C1,0,nt,-18,88,nt,nt,nt,nt
Cc1ccc(S(=O)(=O)Nc2ccc3c(c2)C(=O)N([C@H](C)CO)C[C@@H](C)[C@H](CN(C)S(=O)(=O)c2ccccc2)OCCCC[C@H](C)O3)cc1,0,nt,-44,105*,108*,73,-12,1
C[C@H]1CN([C@@H](C)CO)C(=O)c2cc(C3=CCCCC3)cnc2O[C@H]1CN(C)C(=O)c1ccccc1,-1,nt,-28,nt,nt,nt,nt,nt
COc1ccc(NC(=O)Nc2ccc3c(c2)C(=O)N([C@@H](C)CO)C[C@@H](C)[C@H](CN(C)S(=O)(=O)c2ccc(OC)cc2)OCCCC[C@@H](C)O3)cc1,0,-1,-57,84,nt,nt,nt,nt
COC(=O)Cc1c(C)nc2nc(NCc3cccs3)[nH]n2c1=O,nt,1,nt,nt,nt,nt,nt,nt
C[C@H]1CN([C@@H](C)CO)C(=O)Cc2cc(N(C)C)ccc2O[C@@H]1CN(C)Cc1ccc(C(=O)Nc2ccccc2N)cc1,2,nt,-51,74,nt,nt,nt,nt
CCS(=O)(=O)N1CCCCN2[C@H](CO)[C@@H](c3ccc(-c4cccc(C#N)c4)cc3)[C@H]2C1,-2,nt,-38,71,nt,nt,nt,nt
CCCN(C)C[C@@H]1Oc2cc(C#Cc3ccccc3)ccc2S(=O)(=O)N([C@H](C)CO)C[C@@H]1C,-3,1,-78,44,nt,nt,nt,nt
C[C@H]1CN([C@@H](C)CO)C(=O)c2cc(NC(=O)Nc3ccccc3)ccc2O[C@@H]1CN(C)C(=O)Nc1ccc(F)cc1,1,0,8,nt,nt,nt,nt,nt
COc1cccc(NC(=O)N(C)C[C@H]2Oc3cc(C#Cc4ccncc4)ccc3S(=O)(=O)N([C@H](C)CO)C[C@@H]2C)c1,0,0,-54,19,nt,nt,nt,nt
SMILES,GASC1 inh,IDH1 R132H inh,Pf Dd2 inh,T cruzi growth-1,T cruzi growth-2,T cruzi growth-3,3T3 cytotox,3T3 cytotox 2
C[C@H]1CCCCO[C@@H](CN(C)C(=O)Nc2ccc(C(F)(F)F)cc2)[C@@H](C)CN([C@@H](C)CO)C(=O)c2cc(NC(=O)Nc3ccc4c(c3)OCO4)ccc2O1,-2,nt,-8,121*,105*,109*,-5,4
Cc1noc(C)c1NC(=O)N(C)C[C@@H]1Oc2c(NS(=O)(=O)c3c(C)noc3C)cccc2C(=O)N([C@@H](C)CO)C[C@@H]1C,3,nt,28,16,nt,nt,nt,nt
CC(C)NC(=O)N1[C@H](C#N)[C@H](c2ccc(-c3ccc(F)cc3)cc2)[C@@H]1CO,1,nt,?,?,96*,109*,3,15
O=C(C[C@H]1CC[C@H](NC(=O)Nc2ccc3c(c2)OCO3)[C@H](CO)O1)NCCCN1CCOCC1,1,0,7,-61,nt,nt,nt,nt
C[C@@H]1CCCCO[C@H](CN(C)Cc2ccc3c(c2)OCO3)[C@H](C)CN([C@H](C)CO)C(=O)c2cc(NC(=O)Nc3ccccc3)ccc2O1,5,nt,?,114*,?,103*,10,104*
C[C@H](CO)N1C[C@H](C)[C@@H](CN(C)C(=O)Cc2ccccn2)Oc2cc(C#Cc3ccccc3)ccc2S1(=O)=O,4,2,-73,68,nt,nt,nt,nt
COc1ccc(-c2ccc([C@H]3[C@H](CO)N4CCCCN(C(=O)NC(C)C)C[C@@H]34)cc2)cc1,1,nt,-4,105*,113*,38,13,25*
Cc1ccc(S(=O)(=O)N(C)C[C@H]2Oc3c(NC(=O)c4nc5ccccc5s4)cccc3C(=O)N([C@@H](C)CO)C[C@H]2C)cc1,1,1,-56,96,nt,nt,nt,nt
CN(C)CC(=O)N1[C@H](C(=O)NC2CCC2)[C@@H](CO)[C@@H]2Cn3c(ccc(-c4cccc(F)c4)c3=O)[C@@H]21,3,nt,7,35,nt,nt,nt,nt
CCCC#Cc1ccc2c(c1)O[C@H](CN(C)Cc1ccncc1)[C@@H](C)CN([C@@H](C)CO)S2(=O)=O,22,1,-74,121*,106*,101*,42*,104*
